In ChEMBL document CHEMBL3272334, “Folate antagonists. 10. Synthesis and antimalarial effects of 6-[[(aryl and aralkyl)amino]methyl]-2,4-pteridinediamines and -pteridinediamine 8-oxides” (1978):
In brackets after ≈: the same amount, converted by molar mass. Activity calls are given as the source filed them. No cut-off for these calls is given here.

What was measured:
Plasmodium berghei [1] = experiment: Antimalarial activity against drug-sensitive trophozoite stage of Plasmodium berghei infected in mouse assessed as increase in mean survival time up to 640 mg/kg, sc administered 72 hrs post infection; format: functional, organism-based; set-up: dose 640 mg/kg
Plasmodium gallinaceum [2] = experiment: Antimalarial activity against sporozoite stage of Plasmodium gallinaceum infected in white leghorn cockerel assessed as survival over 30 days at 320 mg/kg, sc administered through peanut oil on day of infection; format: functional, organism-based; set-up: dose 320 mg/kg
Plasmodium gallinaceum [3] = experiment: Antimalarial activity against sporozoite stage of Plasmodium gallinaceum infected in white leghorn cockerel assessed as survival over 30 days at 80 mg/kg, sc administered through peanut oil on day of infection; format: functional, organism-based; set-up: dose 80 mg/kg
Plasmodium gallinaceum [4] = experiment: Antimalarial activity against sporozoite stage of Plasmodium gallinaceum infected in white leghorn cockerel assessed as survival over 30 days at 20 mg/kg, sc administered through peanut oil on day of infection; format: functional, organism-based; set-up: dose 20 mg/kg
Enterococcus faecalis = experiment: Antibacterial activity against Streptococcus faecalis MGH2 assessed as growth inhibition by gradient plate test; format: functional
Procedure, shortened: (§1)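 Modified gradient-plate method, in vitro. Panel: Streptococcus faecalis MGH-2, normal S. aureus UC-76, drug-resistant S. aureus S18713, E. coli Vogel, Shigella sonnei C-10.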

Staphylococcus aureus [5] = experiment: Antibacterial activity against Staphylococcus aureus UC-76 assessed as growth inhibition by gradient plate test; format: functional; procedure, shortened: as §1
Staphylococcus aureus [6] = experiment: Antibacterial activity against drug-resistant Staphylococcus aureus S18713 assessed as growth inhibition by gradient plate test; format: functional
Procedure, shortened: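 In vitro test against a bacterial panel (S. faecalis MGH-2, S. aureus UC-76 and drug-resistant S18713, E. coli Vogel, Shigella sonnei C-10), run as a modified gradient plate procedure.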

Escherichia coli = experiment: Antibacterial activity against Escherichia coli Vogel assessed as growth inhibition by gradient plate test; format: functional; procedure, shortened: as §1
Shigella sonnei = experiment: Antibacterial activity against Shigella sonnei C-10 assessed as growth inhibition by gradient plate test; format: functional; procedure, shortened: as §1
Plasmodium gallinaceum [7] = experiment: Antimalarial activity against sporozoite stage of Plasmodium gallinaceum infected in white leghorn cockerel assessed as survival over 30 days at 480 mg/kg, sc administered through peanut oil on day of infection; format: functional, organism-based; set-up: dose 480 mg/kg
Plasmodium gallinaceum [8] = experiment: Antimalarial activity against sporozoite stage of Plasmodium gallinaceum infected in white leghorn cockerel assessed as survival over 30 days at 120 mg/kg, sc administered through peanut oil on day of infection; format: functional, organism-based; set-up: dose 120 mg/kg
Plasmodium gallinaceum [9] = experiment: Antimalarial activity against sporozoite stage of Plasmodium gallinaceum infected in white leghorn cockerel assessed as survival over 30 days at 60 mg/kg, sc administered through peanut oil on day of infection; format: functional, organism-based; set-up: dose 60 mg/kg
Plasmodium gallinaceum [10] = experiment: Antimalarial activity against sporozoite stage of Plasmodium gallinaceum infected in white leghorn cockerel assessed as survival over 30 days at 30 mg/kg, sc administered through peanut oil on day of infection; format: functional, organism-based; set-up: dose 30 mg/kg
Plasmodium gallinaceum [11] = experiment: Antimalarial activity against sporozoite stage of Plasmodium gallinaceum infected in white leghorn cockerel assessed as survival over 30 days at 15 mg/kg, sc administered through peanut oil on day of infection; format: functional, organism-based; set-up: dose 15 mg/kg
Plasmodium gallinaceum [12] = experiment: Antimalarial activity against sporozoite stage of Plasmodium gallinaceum infected in white leghorn cockerel assessed as survival over 30 days at 3.75 mg/kg, sc administered through peanut oil on day of infection; format: functional, organism-based; set-up: dose 3.75 mg/kg
Plasmodium berghei [13] = experiment: Antimalarial activity against drug-sensitive trophozoite stage of Plasmodium berghei infected in mouse assessed as survival over 60 days at 320 mg/kg, sc administered 72 hrs post infection; format: functional, organism-based; set-up: dose 320 mg/kg
Plasmodium berghei [14] = experiment: Antimalarial activity against trophozoite stage of Plasmodium berghei infected in mouse assessed as increase in mean survival time at 160 mg/kg, sc administered 72 hrs post infection; format: functional; conditions: route subcutaneous
Plasmodium gallinaceum [15] = experiment: Antimalarial activity against sporozoite stage of Plasmodium gallinaceum infected in white leghorn cockerel assessed as increase in mean survival time at 7.5 mg/kg, sc administered through peanut oil on day of infection; format: functional; conditions: route subcutaneous
Plasmodium gallinaceum [16] = experiment: Antimalarial activity against sporozoite stage of Plasmodium gallinaceum infected in white leghorn cockerel assessed as increase in mean survival time at 3.75 mg/kg, sc administered through peanut oil on day of infection; format: functional; conditions: route subcutaneous
Plasmodium berghei [17] = experiment: Antimalarial activity against trophozoite stage of Plasmodium berghei infected in mouse assessed as increase in mean survival time at 40 mg/kg, sc administered 72 hrs post infection; format: functional; conditions: route subcutaneous
Plasmodium cynomolgi [18] = experiment: Antimalarial activity against trophozoite stage of Plasmodium cynomolgi infected in rhesus monkey at 3.16 mg/kg, po; format: functional, organism-based; set-up: dose 3.16 mg/kg
Procedure, shortened: (§2)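 Rhesus monkey, one oral dose. Trophozoite-induced P. cynomolgi infection at 3.16 mg/kg; sporozoite-induced P. cynomolgi infection at 10 mg/kg.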

Plasmodium cynomolgi [19] = experiment: Antimalarial activity against sporozoite stage of Plasmodium cynomolgi infected in rhesus monkey at 10 mg/kg; format: functional, organism-based; set-up: dose 10 mg/kg; procedure, shortened: as §2
Plasmodium gallinaceum [20] = experiment: Antimalarial activity against sporozoite stage of Plasmodium gallinaceum infected in white leghorn cockerel assessed as increase in mean survival time at 480 mg/kg, sc administered through peanut oil on day of infection; format: functional; conditions: route subcutaneous
Plasmodium gallinaceum [21] = experiment: Antimalarial activity against sporozoite stage of Plasmodium gallinaceum infected in white leghorn cockerel assessed as increase in mean survival time at 120 mg/kg, sc administered through peanut oil on day of infection; format: functional; conditions: route subcutaneous
Plasmodium gallinaceum [22] = experiment: Antimalarial activity against sporozoite stage of Plasmodium gallinaceum infected in white leghorn cockerel assessed as increase in mean survival time at 30 mg/kg, sc administered through peanut oil on day of infection; format: functional; conditions: route subcutaneous

| SMILES | Activity (Plasmodium berghei [1]) | MIC (Enterococcus faecalis) [µg/mL] | MIC (Staphylococcus aureus [5]) [µg/mL] | MIC (Staphylococcus aureus [6]) [µg/mL] | MIC (Escherichia coli) [µg/mL] | MIC (Shigella sonnei) [µg/mL] | further results |
| --- | --- | --- | --- | --- | --- | --- | --- |
| CCN(Cc1cnc2nc(N)nc(N)c2n1)c1ccc(OC)cc1 | inactive | < 0.25 | < 0.25 | < 0.25 | > 25 | > 25 | Activity (Plasmodium gallinaceum [2]): Active; Activity (Plasmodium gallinaceum [3]): Active; Activity (Plasmodium gallinaceum [4]): Active |
| CCN(Cc1c[n+]([O-])c2nc(N)nc(N)c2n1)c1ccc(Cl)cc1 | inactive |  |  |  |  |  |  |
| CN(Cc1cnc2nc(N)nc(N)c2n1)c1ccc(Cl)cc1 | inactive | < 0.25 | 1.5 (≈ 4.75 µM) | 2 (≈ 6.33 µM) | > 25 | > 25 |  |
| Nc1nc(N)c2nc(CN(C=O)c3ccc(Cl)c(Cl)c3)cnc2n1 | inactive | < 0.25 | 1 (≈ 2.75 µM) | 2 (≈ 5.49 µM) | > 25 | > 25 |  |
| CC(C)N(Cc1cnc2nc(N)nc(N)c2n1)c1ccc(Cl)cc1.CN(C)C=O | inactive | < 0.25 | < 0.25 | 1.5 | > 25 | > 25 | Activity (Plasmodium gallinaceum [7]): Active; Activity (Plasmodium gallinaceum [8]): Active; Activity (Plasmodium gallinaceum [9]): Active; Activity (Plasmodium gallinaceum [10]): Active; Activity (Plasmodium gallinaceum [11]): Active; Activity (Plasmodium gallinaceum [12]): Active |
| CN(Cc1cnc2nc(N)nc(N)c2n1)c1ccc(Cl)c(Cl)c1 | inactive | < 0.25 | < 0.25 | 1.5 (≈ 4.28 µM) | > 25 | > 25 |  |
| CCOC(=O)c1ccc(N(C)Cc2cnc3nc(N)nc(N)c3n2)cc1 | inactive |  |  |  |  |  | Activity (Plasmodium gallinaceum [7]): Active; Activity (Plasmodium gallinaceum [8]): Active; Activity (Plasmodium gallinaceum [9]): Active |
| COc1cc(N(C)Cc2c[n+]([O-])c3nc(N)nc(N)c3n2)cc(OC)c1OC | inactive |  |  |  |  |  |  |
| CC(C)N(Cc1cnc2nc(N)nc(N)c2n1)c1ccc(Cl)c(Cl)c1 | inactive | < 0.25 | < 0.25 | < 0.25 | > 25 | > 25 |  |
| COc1cc(N(C)Cc2cnc3nc(N)nc(N)c3n2)cc(OC)c1OC |  | < 0.25 | < 0.25 | < 0.25 | > 25 | > 25 | Activity (Plasmodium berghei [13]): Active; Survival (Plasmodium berghei [14]): 8.5 days |
| CCCN(Cc1cnc2nc(N)nc(N)c2n1)c1ccc(Cl)c(Cl)c1 | inactive | < 0.25 | < 0.25 | < 0.25 | > 25 | > 25 | Activity (Plasmodium gallinaceum [7]): Active; Activity (Plasmodium gallinaceum [8]): Active; Activity (Plasmodium gallinaceum [9]): Active; Activity (Plasmodium gallinaceum [10]): Active; Activity (Plasmodium gallinaceum [12]): Active |
| CN(Cc1c[n+]([O-])c2nc(N)nc(N)c2n1)c1ccc(Cl)c(Cl)c1 | inactive |  |  |  |  |  |  |
| Nc1nc(N)c2nc(CN3CCCc4ccccc43)cnc2n1 |  |  |  |  |  |  | Activity (Plasmodium gallinaceum [7]): Active; Activity (Plasmodium gallinaceum [8]): Active; Activity (Plasmodium gallinaceum [9]): Active; Activity (Plasmodium gallinaceum [10]): Active; Survival (Plasmodium gallinaceum [15]): 2.3 days; Survival (Plasmodium gallinaceum [16]): 1.3 days |
| CN(Cc1cnc2nc(N)nc(N)c2n1)c1cccc2ccccc12 |  | < 0.25 | 1 (≈ 3.02 µM) | > 2.5 | > 25 | > 25 | Activity (Plasmodium berghei [13]): Active; Survival (Plasmodium berghei [17]): 5.4 days; Activity (Plasmodium cynomolgi [18]): inactive; Activity (Plasmodium cynomolgi [19]): inactive |
| CN(C)C=O.Nc1nc(N)c2nc(CNc3ccc(Cl)c(Cl)c3)cnc2n1 | inactive | < 0.25 | < 0.25 | < 0.25 | > 25 | > 25 |  |
| CN(C)C=O.Nc1nc(N)c2nc(CN3CCCCC3c3ccccc3)cnc2n1 (configuration not stated) |  |  |  |  |  |  | Survival (Plasmodium gallinaceum [20]): 0.3 days; Survival (Plasmodium gallinaceum [21]): 0.2 days; Survival (Plasmodium gallinaceum [22]): 0.1 days |
| CCCN(Cc1c[n+]([O-])c2nc(N)nc(N)c2n1)c1ccc(Cl)c(Cl)c1 | inactive |  |  |  |  |  |  |
| CC(C)N(Cc1c[n+]([O-])c2nc(N)nc(N)c2n1)c1ccc(Cl)cc1 | inactive |  |  |  |  |  |  |
| CCN(Cc1cnc2nc(N)nc(N)c2n1)c1ccc(Cl)cc1 | inactive | < 0.25 | < 0.25 | 1.5 (≈ 4.55 µM) | > 25 | > 25 |  |
| CN(Cc1c[n+]([O-])c2nc(N)nc(N)c2n1)c1ccc(Cl)cc1 | inactive |  |  |  |  |  |  |
| CN(Cc1c[n+]([O-])c2nc(N)nc(N)c2n1)c1cccc2ccccc12 | inactive |  |  |  |  |  |  |
| Nc1nc(N)c2nc(CNc3ccc(Cl)c(Cl)c3)c[n+]([O-])c2n1 | inactive |  |  |  |  |  |  |
| CC(C)N(Cc1c[n+]([O-])c2nc(N)nc(N)c2n1)c1ccc(Cl)c(Cl)c1 | inactive |  |  |  |  |  |  |
| CCN(Cc1c[n+]([O-])c2nc(N)nc(N)c2n1)c1ccc(OC)cc1 | inactive |  |  |  |  |  |  |
